In brackets after ≈: the same amount, converted by molar mass.

What is called MIC is the lowest concentration found to suppress growth. Read a low MIC as a more susceptible organism. Usually MIC90 stands for the lowest concentration that inhibits either 90% of growth or 90% of the strains tested, depending on the study. Higher therefore signals weaker potency.

Common to all, as to assay type: functional
The subject of assay [1] is Mycobacterium tuberculosis. Put plainly: Antimicrobial activity against Mycobacterium tuberculosis harboring Mycobacterium smegmatis embB gene after 48 hrs by agar proportion method.
Assay [2] deals with Mycobacterium tuberculosis. As to the kind of experiment: Antimicrobial activity against Mycobacterium tuberculosis expressing EmbC T270I mutant gene after 48 hrs. A digest of the protocol: (§1)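 Spot test: 20 µl exponential-phase culture spotted on 7H10 agar plus 10% OADC with EMB 0 to 128 µg/ml. Incubated at 37°C for 10 to 30 days, and growth scored against the drug-free lawn. MIC taken as the highest EMB concentration allowing growth.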

In assay [3] the test system is Mycobacterium tuberculosis. Put plainly: Antimicrobial activity against Mycobacterium tuberculosis expressing EmbC D249G mutant gene after 48 hrs. The essentials:
as §1

For assay [4], the system named is Mycobacterium tuberculosis. Put plainly: Antimicrobial activity against Mycobacterium tuberculosis expressing EmbC T270I mutant gene after 48 hrs by agar proportion method.
In assay [5] the test system is Mycobacterium tuberculosis. Put plainly: Antimicrobial activity against Mycobacterium tuberculosis expressing EmbC M300L mutant gene after 48 hrs. A digest of the protocol: as §1
Assay [6] concerns Mycobacterium tuberculosis. Put plainly: Antimicrobial activity against Mycobacterium tuberculosis expressing EmbC M300I mutant gene after 48 hrs by agar proportion method.
The subject of assay [7] is Mycobacterium tuberculosis. Put plainly: Antimicrobial activity against Mycobacterium tuberculosis expressing EmbC M300V mutant gene after 48 hrs by agar proportion method.
In assay [8] the test system is Mycobacterium tuberculosis. As to the kind of experiment: Antimicrobial activity against Mycobacterium tuberculosis expressing EmbC M300V mutant gene after 48 hrs. The essentials: as §1
In assay [9] the test system is Mycobacterium tuberculosis. As to the kind of experiment: Antimicrobial activity against Mycobacterium tuberculosis expressing EmbC M300I mutant gene after 48 hrs. The essentials:
as §1

For assay [10], the system named is Mycobacterium tuberculosis. As to the kind of experiment: Antimicrobial activity against Mycobacterium tuberculosis expressing EmbC D249G mutant gene after 48 hrs by agar proportion method. The essentials:
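Agar proportion method: 10^4 CFU plated on 7H10-OADC with EMB or drug-free, and colonies counted after 4 weeks. MIC99 is the lowest concentration at which <1% of cells formed colonies.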

Assay [11] relates to Mycobacterium tuberculosis. Put plainly: Antimicrobial activity against Mycobacterium tuberculosis harboring Mycobacterium smegmatis embB M292V mutant gene after 48 hrs by agar proportion method.
The subject of assay [12] is Mycobacterium tuberculosis. As to the kind of experiment: Ratio of MIC for Mycobacterium tuberculosis expressing wild type EmbC gene to MIC for Mycobacterium tuberculosis expressing EmbC D249G mutant gene.
Assay [13] relates to Mycobacterium tuberculosis. As to the kind of experiment: Antimicrobial activity against Mycobacterium tuberculosis harboring Mycobacterium smegmatis embB M292L mutant gene after 48 hrs by agar proportion method.
Assay [14] has as its system Mycobacterium tuberculosis. Put plainly: Antimicrobial activity against Mycobacterium tuberculosis expressing EmbC M300L mutant gene after 48 hrs by agar proportion method.
The subject of assay [15] is Mycobacterium tuberculosis. As to the kind of experiment: Antimicrobial activity against Mycobacterium tuberculosis harboring Mycobacterium smegmatis embB M292I mutant gene after 48 hrs by agar proportion method.
Assay [16] relates to Mycobacterium tuberculosis. Put plainly: Antimicrobial activity against Mycobacterium tuberculosis embA V280M gene after 48 hrs by agar proportion method.

Take `CC[C@@H](CO)NCCN[C@@H](CC)CO` [ETHAMBUTOL]: the MIC in assay [1] was 8 µg/mL (≈ 39.2 µM); in assay [2], 4 µg/mL (≈ 19.6 µM); in assay [3], 0.5 µg/mL (≈ 2.45 µM); in [5], 0.5 µg/mL (≈ 2.45 µM); in assay [8], 0.5 µg/mL (≈ 2.45 µM); in [9] it was <3 µg/mL. Moreover, the MIC stood at 3 µg/mL (≈ 14.7 µM) in [11], 8 µg/mL (≈ 39.2 µM) in assay [13], 3 µg/mL (≈ 14.7 µM) in [15] and 4 µg/mL (≈ 19.6 µM) in assay [16]. Besides, the MIC90 in assay [4] is 1 µg/mL (≈ 4.89 µM); in [6] it was 1 µg/mL (≈ 4.89 µM); in assay [7], <0.5 µg/mL; in assay [10], <0.5 µg/mL; in [14] it was 0.5 µg/mL (≈ 2.45 µM). For the same molecule, the Ratio in assay [12] is 6.

Source of the values: ChEMBL document CHEMBL1649213, “The arabinosyltransferase EmbC is inhibited by ethambutol in Mycobacterium tuberculosis” (2009).
